Laboratory results from ChEMBL document CHEMBL5696442, “Discovery of type II inhibitors of TGFβ-activated kinase 1 (TAK1) and mitogen-activated protein kinase kinase kinase kinase 2 (MAP4K2)” (J Med Chem, 2015).
Calls of active or inactive are those of the source. The rule behind the calls is not given here.

Key:
[1] = molecular target: T1, Mitogen-activated protein kinase kinase kinase 7 (Homo sapiens) (UniProt O43318); assay: Inhibition of TAK1 Lys2 labeling site in human Huh-7 cell lysate at 1 uM by KiNativ Profiling analysis relative to control; format: subcellular
T1 sequence (whole entry): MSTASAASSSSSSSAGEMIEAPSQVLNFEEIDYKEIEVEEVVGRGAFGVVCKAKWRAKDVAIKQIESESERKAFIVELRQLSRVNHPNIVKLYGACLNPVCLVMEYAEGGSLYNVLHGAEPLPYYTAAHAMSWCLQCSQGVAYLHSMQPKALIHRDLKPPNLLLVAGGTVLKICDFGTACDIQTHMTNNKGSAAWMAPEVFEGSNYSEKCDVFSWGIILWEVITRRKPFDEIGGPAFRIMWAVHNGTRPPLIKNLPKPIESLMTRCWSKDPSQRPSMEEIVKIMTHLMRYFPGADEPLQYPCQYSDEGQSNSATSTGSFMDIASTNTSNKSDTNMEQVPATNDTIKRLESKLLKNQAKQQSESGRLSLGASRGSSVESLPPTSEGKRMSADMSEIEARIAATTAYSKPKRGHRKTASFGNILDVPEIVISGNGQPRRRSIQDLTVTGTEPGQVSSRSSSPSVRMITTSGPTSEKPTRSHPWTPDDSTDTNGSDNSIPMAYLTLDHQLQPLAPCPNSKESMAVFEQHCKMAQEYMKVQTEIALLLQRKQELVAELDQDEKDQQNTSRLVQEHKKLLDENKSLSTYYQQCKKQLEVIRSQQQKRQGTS

[2] = molecular target: Mitogen-activated protein kinase kinase kinase 20 (Homo sapiens, UniProt Q9NYL2); assay: Inhibition of ZAK Lys1 labeling site in human Huh-7 cell lysate at 1 uM by KiNativ Profiling analysis relative to control; format: subcellular
Sequence of Mitogen-activated protein kinase kinase kinase 20 (Q9NYL2 2-800 limits assumed): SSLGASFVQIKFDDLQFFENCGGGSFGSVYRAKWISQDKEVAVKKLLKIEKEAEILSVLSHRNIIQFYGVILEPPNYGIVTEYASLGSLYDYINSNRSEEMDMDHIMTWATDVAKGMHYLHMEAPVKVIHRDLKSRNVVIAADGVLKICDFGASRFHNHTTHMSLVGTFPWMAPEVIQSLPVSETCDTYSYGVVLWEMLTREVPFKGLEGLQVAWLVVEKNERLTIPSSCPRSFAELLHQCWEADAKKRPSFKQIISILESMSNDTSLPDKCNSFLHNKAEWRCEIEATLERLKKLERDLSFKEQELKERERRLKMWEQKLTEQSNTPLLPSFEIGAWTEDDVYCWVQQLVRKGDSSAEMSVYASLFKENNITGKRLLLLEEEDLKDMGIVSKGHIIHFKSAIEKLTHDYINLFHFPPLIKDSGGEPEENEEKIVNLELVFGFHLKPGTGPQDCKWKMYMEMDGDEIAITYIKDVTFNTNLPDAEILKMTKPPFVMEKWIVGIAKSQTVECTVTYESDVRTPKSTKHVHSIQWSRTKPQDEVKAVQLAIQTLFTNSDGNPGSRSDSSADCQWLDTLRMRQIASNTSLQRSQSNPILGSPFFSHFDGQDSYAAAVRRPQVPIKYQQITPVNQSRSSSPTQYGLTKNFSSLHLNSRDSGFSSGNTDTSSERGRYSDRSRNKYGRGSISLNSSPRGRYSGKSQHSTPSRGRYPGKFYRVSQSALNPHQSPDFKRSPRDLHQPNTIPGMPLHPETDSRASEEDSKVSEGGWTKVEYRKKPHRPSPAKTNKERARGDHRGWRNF

L929 = assay: Inhibition of TNF alpha induced IKKalpha/beta phosphorylation level in mouse L929 cells at 100 nM preincubated for 30 mins followed by TNF alpha stimulation and measured after 5 mins by Western blot analysis; format: functional, cell-based
Procedure, shortened: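 Mouse L929 cells were pretreated with compound at 100 nM for 30 min, then stimulated with TNFα for 5 min. Lysates were Western blotted for phospho-IKKα/β, with tubulin as loading control.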

[3] = molecular target: Mitogen-activated protein kinase 14 (Homo sapiens, UniProt Q16539); assay: Inhibition of p38 alpha in human A-375 cells at 5 uM by KiNativ Profiling analysis relative to control; format: cell-based
Sequence of Mitogen-activated protein kinase 14 (Q16539 whole entry): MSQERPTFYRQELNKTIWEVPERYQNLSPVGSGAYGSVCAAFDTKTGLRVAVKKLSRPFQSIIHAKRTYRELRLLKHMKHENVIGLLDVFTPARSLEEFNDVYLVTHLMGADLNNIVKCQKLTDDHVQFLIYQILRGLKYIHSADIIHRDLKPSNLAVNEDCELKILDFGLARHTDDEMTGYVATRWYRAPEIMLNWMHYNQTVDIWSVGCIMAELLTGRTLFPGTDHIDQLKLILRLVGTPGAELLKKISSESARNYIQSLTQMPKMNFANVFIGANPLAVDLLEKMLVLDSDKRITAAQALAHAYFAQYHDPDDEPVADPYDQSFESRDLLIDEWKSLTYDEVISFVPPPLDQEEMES

[4] = molecular target: Tyrosine-protein kinase ABL1 (Homo sapiens, UniProt P00519); assay: Inhibition of ABL (unknown origin) ACT labeling site by KiNativ Profiling analysis
Sequence of Tyrosine-protein kinase ABL1 (P00519 whole entry): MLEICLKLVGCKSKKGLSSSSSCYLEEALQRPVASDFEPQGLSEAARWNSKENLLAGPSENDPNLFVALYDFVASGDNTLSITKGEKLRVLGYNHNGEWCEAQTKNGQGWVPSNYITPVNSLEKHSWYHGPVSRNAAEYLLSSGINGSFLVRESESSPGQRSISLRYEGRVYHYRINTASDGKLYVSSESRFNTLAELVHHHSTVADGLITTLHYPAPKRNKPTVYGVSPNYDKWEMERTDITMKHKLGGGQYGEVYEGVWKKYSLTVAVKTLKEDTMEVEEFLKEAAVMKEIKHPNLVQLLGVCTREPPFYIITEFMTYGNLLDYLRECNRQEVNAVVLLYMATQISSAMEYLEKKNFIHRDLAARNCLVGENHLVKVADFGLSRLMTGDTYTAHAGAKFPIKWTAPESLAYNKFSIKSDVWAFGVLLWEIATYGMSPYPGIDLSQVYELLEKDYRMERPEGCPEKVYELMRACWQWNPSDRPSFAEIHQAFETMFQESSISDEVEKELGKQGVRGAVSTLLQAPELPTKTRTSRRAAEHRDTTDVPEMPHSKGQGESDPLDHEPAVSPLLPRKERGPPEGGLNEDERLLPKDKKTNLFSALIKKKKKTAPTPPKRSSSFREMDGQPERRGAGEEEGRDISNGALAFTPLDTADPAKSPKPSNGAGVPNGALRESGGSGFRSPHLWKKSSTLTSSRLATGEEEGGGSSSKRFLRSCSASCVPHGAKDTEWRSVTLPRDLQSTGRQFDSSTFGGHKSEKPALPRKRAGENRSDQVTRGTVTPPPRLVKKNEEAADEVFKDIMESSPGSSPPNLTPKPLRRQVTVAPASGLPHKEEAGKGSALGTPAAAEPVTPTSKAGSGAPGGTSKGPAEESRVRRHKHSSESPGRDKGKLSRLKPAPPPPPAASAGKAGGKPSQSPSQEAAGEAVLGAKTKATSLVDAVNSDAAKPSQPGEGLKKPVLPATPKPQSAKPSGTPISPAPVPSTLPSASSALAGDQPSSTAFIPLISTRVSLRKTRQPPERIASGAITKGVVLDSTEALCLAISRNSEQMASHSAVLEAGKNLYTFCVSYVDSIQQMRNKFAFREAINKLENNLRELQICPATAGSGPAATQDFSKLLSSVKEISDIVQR

[5] = molecular target: T2, Aurora kinase C (Homo sapiens) (UniProt Q9UQB9); assay: Inhibition of AurC ATP Loop labeling site in human A-375 cells at 5 uM by KiNativ Profiling analysis relative to control; format: cell-based
T2 sequence (whole entry): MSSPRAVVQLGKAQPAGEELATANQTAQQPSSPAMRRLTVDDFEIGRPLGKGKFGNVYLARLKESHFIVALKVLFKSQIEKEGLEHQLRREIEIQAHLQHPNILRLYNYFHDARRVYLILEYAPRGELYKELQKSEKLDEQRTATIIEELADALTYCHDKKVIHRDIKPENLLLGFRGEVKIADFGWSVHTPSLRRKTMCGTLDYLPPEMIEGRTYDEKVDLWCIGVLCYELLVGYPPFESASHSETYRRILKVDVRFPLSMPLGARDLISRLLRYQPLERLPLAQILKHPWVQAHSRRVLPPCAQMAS
Procedure, shortened: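 Live A375 melanoma cells were treated with compound at 5 or 0.5 μM, then lysed. The lysates were labeled with a lysine-reactive ATP or ADP-biotin probe. Kinase protection from probe labeling was measured by KiNativ.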

[6] = molecular target: T3, Kinase suppressor of Ras 1 (Homo sapiens) (UniProt Q8IVT5); assay: Inhibition of KSR1 ACT labeling site harbouring SKNVFYDNGK in human A-375 cells at 5 uM by KiNativ Profiling analysis relative to control; format: cell-based
T3 sequence (whole entry): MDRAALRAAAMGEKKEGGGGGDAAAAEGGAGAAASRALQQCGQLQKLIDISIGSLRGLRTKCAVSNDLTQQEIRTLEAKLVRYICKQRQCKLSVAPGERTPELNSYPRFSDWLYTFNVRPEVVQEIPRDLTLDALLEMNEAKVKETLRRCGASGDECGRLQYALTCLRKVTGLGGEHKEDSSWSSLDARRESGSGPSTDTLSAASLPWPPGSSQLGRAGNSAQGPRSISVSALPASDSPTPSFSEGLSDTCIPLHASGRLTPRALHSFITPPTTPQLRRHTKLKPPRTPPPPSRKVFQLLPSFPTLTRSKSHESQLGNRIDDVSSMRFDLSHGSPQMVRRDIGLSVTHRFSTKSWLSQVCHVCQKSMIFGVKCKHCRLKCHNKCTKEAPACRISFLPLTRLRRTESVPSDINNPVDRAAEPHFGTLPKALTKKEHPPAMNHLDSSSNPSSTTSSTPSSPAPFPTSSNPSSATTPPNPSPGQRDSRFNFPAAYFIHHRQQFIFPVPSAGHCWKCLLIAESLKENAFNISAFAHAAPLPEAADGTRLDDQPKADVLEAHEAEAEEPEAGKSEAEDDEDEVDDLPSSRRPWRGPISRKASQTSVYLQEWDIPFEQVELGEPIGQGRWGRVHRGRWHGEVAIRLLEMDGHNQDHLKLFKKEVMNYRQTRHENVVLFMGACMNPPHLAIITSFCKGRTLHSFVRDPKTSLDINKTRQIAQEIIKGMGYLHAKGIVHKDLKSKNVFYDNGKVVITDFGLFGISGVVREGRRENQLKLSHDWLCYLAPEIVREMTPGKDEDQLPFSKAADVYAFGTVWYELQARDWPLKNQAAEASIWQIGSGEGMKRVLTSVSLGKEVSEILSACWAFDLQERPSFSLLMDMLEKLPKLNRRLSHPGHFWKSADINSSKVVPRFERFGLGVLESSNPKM

[7] = molecular target: Serine/threonine-protein kinase 26 (Homo sapiens) (UniProt Q9P289); assay: Inhibition of MST4 Lys1 labeling site in human A-375 cells at 0.5 uM by KiNativ Profiling analysis relative to control; format: cell-based
Sequence of Serine/threonine-protein kinase 26 (Homo sapiens) (Q9P289 2-416 limits assumed): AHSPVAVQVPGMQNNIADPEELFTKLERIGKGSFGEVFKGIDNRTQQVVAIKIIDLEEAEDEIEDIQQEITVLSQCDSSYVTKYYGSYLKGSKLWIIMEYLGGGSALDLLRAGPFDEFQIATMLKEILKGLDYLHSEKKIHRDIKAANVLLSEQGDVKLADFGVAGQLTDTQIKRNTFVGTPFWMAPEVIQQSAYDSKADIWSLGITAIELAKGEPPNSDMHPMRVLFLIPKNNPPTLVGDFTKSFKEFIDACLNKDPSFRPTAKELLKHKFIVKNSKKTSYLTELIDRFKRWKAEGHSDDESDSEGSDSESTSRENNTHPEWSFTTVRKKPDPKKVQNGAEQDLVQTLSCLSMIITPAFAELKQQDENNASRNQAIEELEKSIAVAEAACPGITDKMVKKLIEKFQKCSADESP

[8] = molecular target: Glycogen synthase kinase-3 alpha (Homo sapiens) (UniProt P49840); assay: Inhibition of GSK3A Lys2 labeling site in human A-375 cells at 0.05 uM by KiNativ Profiling analysis relative to control; format: cell-based
[9] = molecular target: Serine/threonine-protein kinase 38 (Homo sapiens) (UniProt Q15208); assay: Inhibition of NDR1 Lys2 labeling site in human A-375 cells at 0.05 uM by KiNativ Profiling analysis relative to control; format: cell-based
Sequence of Serine/threonine-protein kinase 38 (Homo sapiens) (Q15208 2-465 limits assumed): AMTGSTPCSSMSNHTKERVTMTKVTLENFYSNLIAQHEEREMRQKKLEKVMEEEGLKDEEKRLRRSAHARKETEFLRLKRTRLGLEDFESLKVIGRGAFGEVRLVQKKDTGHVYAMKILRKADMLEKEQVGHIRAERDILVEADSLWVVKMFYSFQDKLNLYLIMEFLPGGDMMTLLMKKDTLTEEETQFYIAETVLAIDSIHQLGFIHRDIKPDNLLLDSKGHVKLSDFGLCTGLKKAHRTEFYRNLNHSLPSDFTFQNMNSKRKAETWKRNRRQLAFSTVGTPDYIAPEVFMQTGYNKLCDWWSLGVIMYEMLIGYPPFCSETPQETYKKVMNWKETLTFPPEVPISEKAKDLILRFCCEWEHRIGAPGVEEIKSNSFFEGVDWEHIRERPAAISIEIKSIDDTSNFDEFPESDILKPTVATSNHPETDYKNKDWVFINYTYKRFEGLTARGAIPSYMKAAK

[10] = molecular target: Phosphatidylinositol 4,5-bisphosphate 3-kinase catalytic subunit beta isoform (Homo sapiens) (UniProt P42338); assay: Inhibition of PIK3CB ATP labeling site in human A-375 cells at 0.05 uM by KiNativ Profiling analysis relative to control; format: cell-based
Sequence of Phosphatidylinositol 4,5-bisphosphate 3-kinase catalytic subunit beta isoform (Homo sapiens) (P42338 whole entry, looked up, the tested form may be a part, canonical isoform): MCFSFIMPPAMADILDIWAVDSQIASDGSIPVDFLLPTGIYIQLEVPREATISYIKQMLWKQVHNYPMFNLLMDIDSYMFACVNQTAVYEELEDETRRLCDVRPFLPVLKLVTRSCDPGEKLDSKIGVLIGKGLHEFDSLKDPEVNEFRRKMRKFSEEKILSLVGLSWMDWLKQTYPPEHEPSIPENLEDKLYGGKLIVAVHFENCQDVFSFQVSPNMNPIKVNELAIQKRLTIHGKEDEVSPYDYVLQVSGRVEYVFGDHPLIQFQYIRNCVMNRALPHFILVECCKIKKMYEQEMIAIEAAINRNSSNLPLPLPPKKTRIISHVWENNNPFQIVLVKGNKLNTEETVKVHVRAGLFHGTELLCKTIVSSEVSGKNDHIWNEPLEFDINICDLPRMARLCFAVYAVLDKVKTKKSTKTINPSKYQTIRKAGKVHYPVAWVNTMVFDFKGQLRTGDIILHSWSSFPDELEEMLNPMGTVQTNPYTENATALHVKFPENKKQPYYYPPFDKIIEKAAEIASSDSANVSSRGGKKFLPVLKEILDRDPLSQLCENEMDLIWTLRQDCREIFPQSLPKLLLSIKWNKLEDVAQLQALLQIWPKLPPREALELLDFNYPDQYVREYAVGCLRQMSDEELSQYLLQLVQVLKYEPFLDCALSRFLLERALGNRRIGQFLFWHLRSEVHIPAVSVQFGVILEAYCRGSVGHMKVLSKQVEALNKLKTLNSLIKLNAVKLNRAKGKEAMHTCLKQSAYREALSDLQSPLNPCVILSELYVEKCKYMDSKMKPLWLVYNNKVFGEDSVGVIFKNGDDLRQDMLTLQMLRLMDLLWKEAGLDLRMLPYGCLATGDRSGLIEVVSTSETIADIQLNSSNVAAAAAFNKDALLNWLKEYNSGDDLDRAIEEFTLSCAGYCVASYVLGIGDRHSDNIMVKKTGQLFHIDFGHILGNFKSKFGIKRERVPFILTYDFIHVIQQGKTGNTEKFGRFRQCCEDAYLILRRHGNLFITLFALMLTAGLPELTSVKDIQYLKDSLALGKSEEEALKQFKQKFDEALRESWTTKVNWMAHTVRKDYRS

[11] = molecular target: 3-phosphoinositide-dependent protein kinase 1 (Homo sapiens) (UniProt O15530); assay: Inhibition of PDK1 Protein Kinase Domain in human A-375 cells at 0.05 uM by KiNativ Profiling analysis relative to control
Sequence of 3-phosphoinositide-dependent protein kinase 1 (Homo sapiens) (O15530 whole entry, looked up, the tested form may be a part): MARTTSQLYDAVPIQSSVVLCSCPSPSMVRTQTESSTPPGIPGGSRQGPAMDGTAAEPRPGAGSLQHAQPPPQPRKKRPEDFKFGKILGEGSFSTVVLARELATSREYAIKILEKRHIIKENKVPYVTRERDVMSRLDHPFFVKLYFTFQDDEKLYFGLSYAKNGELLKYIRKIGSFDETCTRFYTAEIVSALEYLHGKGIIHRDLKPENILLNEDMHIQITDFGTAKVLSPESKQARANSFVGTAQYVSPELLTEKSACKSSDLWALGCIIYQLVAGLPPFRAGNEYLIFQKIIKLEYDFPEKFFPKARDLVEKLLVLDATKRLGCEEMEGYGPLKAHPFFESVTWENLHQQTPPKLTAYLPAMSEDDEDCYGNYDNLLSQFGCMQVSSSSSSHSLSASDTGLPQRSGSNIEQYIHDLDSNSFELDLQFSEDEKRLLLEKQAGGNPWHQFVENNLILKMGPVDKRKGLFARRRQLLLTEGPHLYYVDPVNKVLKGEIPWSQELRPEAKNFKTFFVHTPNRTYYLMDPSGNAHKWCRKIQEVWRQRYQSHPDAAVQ

## CNc1cc(Oc2cc(C(=O)Nc3cc(N4CCN(C)CC4)cc(C(F)(F)F)c3)ccc2C)ncn1
[1]
  inhibition: 7%
[2]
  inhibition: 31.8%
L929
  inhibition: inactive

## CCN1CCN(Cc2ccc(NC(=O)c3ccc(C)c(Oc4ccnc5[nH]ccc45)c3)cc2C(F)(F)F)CC1
[3]
  inhibition: 53.3%
[4]
  IC50: 75.2 nM
[5]
  inhibition: 31.4%
[6]
  inhibition: 32.1%
[7]
  inhibition: -0.4%
[8]
  inhibition: 0.3%
[9]
  inhibition: 30%
[10]
  inhibition: 3.1%
[11]
  inhibition: 11.2%

## CNc1cc(Oc2cc(C(=O)Nc3cc(-n4cnc(C)c4)cc(C(F)(F)F)c3)ccc2C)ncn1
[1]
  inhibition: 29.3%
[2]
  inhibition: 43.6%
L929
  inhibition: inactive

## CCN1CCN(Cc2ccc(NC(=O)c3ccc(C)c(/C=C/c4cnc5[nH]ccc5c4OC)c3)cc2C(F)(F)F)CC1
[3]
  inhibition: 83.3%
[4]
  IC50: 51.5 nM
[5]
  inhibition: 48.5%
[6]
  inhibition: 12.2%
[7]
  inhibition: 2.8%
[8]
  inhibition: 14.4%
[9]
  inhibition: 19.2%
[10]
  inhibition: 38.5%
[11]
  inhibition: -1.5%
